High-throughput results from PubChem.
Dynein transport – blocks dynein driven cargo transport along microtubules. 3617.4 mouse cells, GR-EGFP nuclear translocation imaging; test concentration mostly 20 µM; stimulated with dexamethasone, 1 µM; stronger effect = lower value. z-score, hits read low. actives 0.47% (n = 220,000). AID 1381;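 active = plate z-score of nuclear minus cytoplasmic receptor signal below a set negative limit, without overly bright fluorescence or cell loss, cut at about -3.5 in these data, passing the limit was not always enough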;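 also: z-score of nuclear minus cytoplasmic ring GR-EGFP intensity difference per well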
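Medium: Induction medium lacking tetracycline, stripped serum | Probe or stimulus: 1.0 µM final dexamethasone stimulus | Schedule: 48 h induction, then 1 h compound, then 30 min agonist, 37 °C | Signal: Automated 10x imaging of fixed Hoechst-stained cells | Evaluation: Per-cell GR-EGFP intensity, nucleus versus surrounding cytoplasmic ring, well-averaged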
HCT116 bCat-KO – beta-catenin-lacking colon tumor cell growth suppression; HCT116 beta-catenin knockout viability, CellTiter-Glo, 60 h; stronger effect = lower value; actives 1.5% (n = 140,000); viability, % at 10 µM;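 active = viability at or under a set limit, the compound median less 4 SD, cut at about 6% in these data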
PTEN del growth – suppresses growth of cells with PTEN deletion. viability, % at 10 µM. actives 1.2% (n = 140,000). HCT116 PTEN-null viability, CellTiter-Glo, 60 h; stronger effect = lower value;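 active = viability at or below a set limit, 4 SD under the median of all tested compounds, cut at about 3.7% in these data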;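 also: PTEN knockout HCT116 line with beta catenin targeted HCT116 as companion control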
Autophagy mod – autophagy modulation, high-content screen. actives 0.98% (n = 190,000). MEF GFP-LC3 puncta imaging; test concentration mostly 10 µM. AID 463193. calls only at 10 µM (by protocol);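 active = percentage of spot-positive cells more than 3 SD above its plate mean, without a fluorescence outlier flag or 80% toxicity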
sdo1 growth – restores growth of sdo1-depleted yeast | S. cerevisiae sdo1-depleted JHY4D growth rescue, OD600 30 h; stronger effect = higher value; pdr5 snq2 efflux-pump mutant strain | z-score at 10 µM | actives 0.21% (n = 140,000);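 active = z-score above 3 at both the 24 hr and the 30 hr optical density reads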
Hits are given with their value. Only some compounds are listed: those with a hit (about 2.2% of all), similar ones and a draw of the others.

How did COC(=O)c1ccc(C(=O)NC(=S)Nc2ccc3nc(SC)sc3c2)cc1 do in these assays?
Dynein transport: inactive; HCT116 bCat-KO: 0.9; PTEN del growth: 1.5; Autophagy mod: inactive; sdo1 growth: inactive

Results for COC(=O)c1sccc1NC(=O)/C=C\c1ccc(Cl)cc1Cl ?
Dynein transport: inactive; HCT116 bCat-KO: inactive; PTEN del growth: inactive; Autophagy mod: active; sdo1 growth: inactive

How did COc1cc(CNCCc2ccc(S(N)(=O)=O)cc2)ccc1OCC(=O)N1CCCCC1 do in these assays?
Dynein transport: inactive; HCT116 bCat-KO: inactive; PTEN del growth: inactive; Autophagy mod: inactive; sdo1 growth: inactive

What do the screens show for `COc1ccc(OC)c(N(CC(=O)N2CCN(c3cc(Cl)ccc3C)CC2)S(C)(=O)=O)c1`?
Dynein transport: inactive; HCT116 bCat-KO: inactive; PTEN del growth: inactive; Autophagy mod: active; sdo1 growth: inactive

Results for N#C/C(C(=O)NCCc1ccccc1)=C1/N=C(NC(=O)c2cccs2)c2ccccc21 ?
Dynein transport: inactive; HCT116 bCat-KO: inactive; PTEN del growth: inactive; Autophagy mod: active; sdo1 growth: inactive

How did Clc1ccc2[nH]c3c(NCCCN4CCOCC4)ncnc3c2c1 do in these assays?
Dynein transport: inactive; HCT116 bCat-KO: 5.0; PTEN del growth: inactive; Autophagy mod: inactive; sdo1 growth: inactive

How did Cc1nn(C)cc1/C=N/NC(=S)Nc1ccc(Cl)cc1Cl do in these assays?
Dynein transport: inactive; HCT116 bCat-KO: inactive; PTEN del growth: inactive; Autophagy mod: inactive; sdo1 growth: inactive

How did O=C1CC(NCc2ccccc2)C(=O)N1c1ccc(F)cc1 (centres undefined) do in these assays?
Dynein transport: inactive; Autophagy mod: inactive

What do the screens show for `CCC(C)(C)c1ccc(OCCCC[n+]2ccccc2)c(C(C)(C)CC)c1`?
Dynein transport: -3.75; Autophagy mod: inactive

What do the screens show for `O=C(NCc1ccccc1)c1n[nH]nc1-c1ccccc1O`?
Dynein transport: inactive; HCT116 bCat-KO: inactive; PTEN del growth: inactive; Autophagy mod: inactive; sdo1 growth: inactive

Results for COC(=O)c1cc2ccsc2n1Cc1ccccc1F ?
Dynein transport: inactive; HCT116 bCat-KO: inactive; PTEN del growth: inactive; Autophagy mod: inactive; sdo1 growth: inactive

How did Cc1ccc2cc3c(N)c(C(=O)N4CC(=O)Nc5ccccc54)sc3nc2c1 do in these assays?
Dynein transport: inactive; HCT116 bCat-KO: inactive; PTEN del growth: inactive; Autophagy mod: active; sdo1 growth: inactive

How did CC[C@H](C)/C=C(C)/C=C/C1=CC2=CC(=O)[C@]3(C)OC(=O)[C@@H](C(C)=O)[C@@H]3C2=CO1 do in these assays?
Dynein transport: inactive; Autophagy mod: inactive

Results for O=C(Cn1cnc2ccccc21)N1CCN(S(=O)(=O)c2ccccc2)CC1 ?
Dynein transport: inactive; Autophagy mod: inactive

Results for CN(NC(=O)c1ccccc1F)c1ncccc1[N+](=O)[O-] ?
Dynein transport: inactive

Results for Nc1nc(SCC(=O)NC2CCCC2)[nH]c(=O)c1-c1ccccc1 ?
Dynein transport: inactive; HCT116 bCat-KO: inactive; PTEN del growth: inactive; Autophagy mod: inactive; sdo1 growth: inactive

Results for COc1ccccc1-c1cc(C(F)(F)F)nc(S(=O)(=O)CCCC(=O)NC(C)C)n1 ?
Dynein transport: inactive; HCT116 bCat-KO: 6.0; PTEN del growth: inactive; Autophagy mod: inactive; sdo1 growth: inactive

How did CC(=O)Cn1nnc2sc(-c3ccccc3)cc2c1=O do in these assays?
Dynein transport: inactive; Autophagy mod: inactive

How did Cc1ccc(C)c(S(=O)(=O)ON2C(=O)c3ccccc3C2=O)c1 do in these assays?
Dynein transport: -3.6; HCT116 bCat-KO: inactive; PTEN del growth: inactive; Autophagy mod: inactive; sdo1 growth: inactive

Results for COc1ccc(C(=O)COC(=O)C2CCC(=O)N2)cc1 (centres undefined) ?
Dynein transport: inactive; Autophagy mod: inactive

How did COc1ccc(C(=O)/C=C/c2ccc(OC)c(CN3CCOCC3)c2)cc1 do in these assays?
Dynein transport: inactive; HCT116 bCat-KO: inactive; PTEN del growth: inactive; Autophagy mod: inactive; sdo1 growth: inactive

What do the screens show for `COc1ccccc1-c1cc(C(F)(F)F)nc(S(=O)(=O)CCCC(=O)Nc2cc(C)on2)n1`?
Dynein transport: inactive; HCT116 bCat-KO: 4.0; PTEN del growth: 2.0; Autophagy mod: inactive; sdo1 growth: inactive

How did CCN(CC)CCNc1ncnc2c1sc1nc(N3CCOCC3)c3c(c12)CC(C)(C)SC3 do in these assays?
Dynein transport: inactive; HCT116 bCat-KO: 1.6; PTEN del growth: 1.5; Autophagy mod: inactive; sdo1 growth: inactive

What do the screens show for `O=C(Nc1cc2nn(-c3ccccc3)nc2cc1Cl)c1ccco1`?
Dynein transport: inactive; HCT116 bCat-KO: 1.7; PTEN del growth: 3.4; Autophagy mod: inactive; sdo1 growth: inactive

Results for Cc1nn(Cc2c(Cl)cccc2Cl)c(C)c1NC(=O)c1cn(-c2ccccc2)nc1-c1ccccc1 ?
Dynein transport: inactive; HCT116 bCat-KO: 0.6; PTEN del growth: 0.5; Autophagy mod: inactive; sdo1 growth: inactive

Results for Nc1nnc(CC(=O)NCc2ccccc2)s1 ?
Dynein transport: inactive; HCT116 bCat-KO: inactive; PTEN del growth: inactive; Autophagy mod: inactive; sdo1 growth: inactive

Results for CCn1nc([N+](=O)[O-])c2c(-c3nc4ccccc4o3)c(N)n(CCCOC)c2c1=O ?
Dynein transport: inactive; Autophagy mod: active

How did c1ccc2sc(Sc3ncnc4sccc34)nc2c1 do in these assays?
Dynein transport: inactive; HCT116 bCat-KO: 4.2; PTEN del growth: inactive; Autophagy mod: inactive; sdo1 growth: inactive

What do the screens show for `CCOc1c(Cl)cc(CNCC(O)c2ccccc2)cc1OC` (centres undefined)?
Dynein transport: inactive; Autophagy mod: active

How did O=c1[nH]nc(-c2ccc(F)cc2)cc1Cc1ccccc1 do in these assays?
Dynein transport: inactive

Results for COc1cc(CNCc2ccc(SC)cc2)cc(OC)c1 ?
Dynein transport: inactive; HCT116 bCat-KO: inactive; PTEN del growth: inactive; Autophagy mod: inactive; sdo1 growth: inactive

Results for C=CC(C)N1C(=O)S/C(=C\c2ccc(N3CCOCC3)cc2C)C1=O (centres undefined) ?
Dynein transport: inactive; HCT116 bCat-KO: inactive; PTEN del growth: inactive; Autophagy mod: inactive; sdo1 growth: inactive

What do the screens show for `CCC(C)NC(=O)CSc1nc(-c2cccs2)cc(C(F)(F)F)n1` (centres undefined)?
Dynein transport: inactive; HCT116 bCat-KO: inactive; PTEN del growth: inactive; Autophagy mod: inactive; sdo1 growth: inactive

What do the screens show for `O=C(NNC(=S)NC1CCCCC1)c1sc2ccccc2c1Cl`?
Dynein transport: inactive; HCT116 bCat-KO: inactive; PTEN del growth: inactive; Autophagy mod: inactive; sdo1 growth: inactive

What do the screens show for `Clc1ccc(N=c2ssnc2Cl)cc1`?
Dynein transport: -4.34; HCT116 bCat-KO: inactive; PTEN del growth: inactive; Autophagy mod: inactive; sdo1 growth: inactive

Results for O=C(O)CCC(=O)Nc1ccc(S(=O)(=O)NCCc2ccccc2)cc1 ?
Dynein transport: inactive

What do the screens show for `O=C(N/N=C/c1sc2ccccc2c1O)c1cccc2ccccc12`?
Dynein transport: inactive; HCT116 bCat-KO: 4.1; PTEN del growth: inactive; Autophagy mod: inactive; sdo1 growth: inactive
